Results as given in ChEMBL document CHEMBL1135989, “Synthesis and in vitro pharmacology of substituted quinoline-2,4-dicarboxylic acids as inhibitors of vesicular glutamate transport” (J Med Chem, 2002).

Tests used:
[1] = target: T1, Vesicular glutamate transporter 3 (Rattus norvegicus) (UniProt Q7TSF2); assay: Inhibition of Vesicular glutamate transporter (VGLUT) by the ability to block the uptake of 250 uM of [3,4-3H]-L-glutamate into synaptic vesicles isolated from rat forebrain at equimolar conc. (250 uM ); type: functional
T1 sequence (whole entry): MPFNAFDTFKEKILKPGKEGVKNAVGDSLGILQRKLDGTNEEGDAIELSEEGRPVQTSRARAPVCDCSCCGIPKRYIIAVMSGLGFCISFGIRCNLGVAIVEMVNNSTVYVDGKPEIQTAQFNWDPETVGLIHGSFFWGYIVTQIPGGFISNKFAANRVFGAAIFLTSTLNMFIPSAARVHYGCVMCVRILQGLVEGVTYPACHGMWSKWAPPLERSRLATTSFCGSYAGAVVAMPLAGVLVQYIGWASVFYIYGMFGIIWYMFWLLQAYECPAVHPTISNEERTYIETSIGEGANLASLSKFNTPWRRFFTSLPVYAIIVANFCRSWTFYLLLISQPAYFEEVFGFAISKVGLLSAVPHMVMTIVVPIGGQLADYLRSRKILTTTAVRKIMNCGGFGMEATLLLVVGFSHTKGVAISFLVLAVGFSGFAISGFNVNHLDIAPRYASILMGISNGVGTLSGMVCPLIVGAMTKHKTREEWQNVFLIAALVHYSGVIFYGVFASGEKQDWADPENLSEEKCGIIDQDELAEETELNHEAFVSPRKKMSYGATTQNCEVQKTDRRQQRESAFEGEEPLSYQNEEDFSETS
How it was run: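 Same vesicle uptake set-up (0.25 mM [3H]-L-glutamate, 2.0 mM ATP, 30 °C, 1.5 min, filtration/LSC, ATP-free background subtracted), with inhibitor at 250 µM added with substrate. Expressed as % of control uptake, mean ± SEM (n).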

[2] = target: T1, Vesicular glutamate transporter 3 (Rattus norvegicus); assay: Inhibition of Vesicular glutamate transporter (VGLUT) by the ability to block the uptake of 250 uM of [3,4-3H]-L-glutamate into synaptic vesicles isolated from rat forebrain at a 20 fold excess (5 mM) of inhibitor; type: functional
How it was run: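 Inhibitor at 5 mM added with substrate. Quenched in ice-cold 150 mM KCl, filtered, counted by LSC. ATP-free uptake subtracted. Expressed as % of control uptake, mean ± SEM (n).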

[3] = target: T2, Vesicular glutamate transporter 3 (Rattus norvegicus, UniProt Q7TSF2); assay: Estimated inhibitory conc. against Vesicular glutamate transporter (VGLUT), using Cheng-Prushoff equation
T2 sequence (Q7TSF2 whole entry): T1 sequence (whole entry)
How it was run: (§1)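 Rat forebrain synaptic vesicles (male Sprague-Dawley, stored -80 °C). Vesicles (100-150 µg protein) preincubated 5 min at 30 °C. Ran 1.5 min, then filtration and LSC. Uptake without ATP subtracted. IC50 from dose-response; Ki by Cheng-Prusoff.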

[4] = target: T2, Vesicular glutamate transporter 3; assay: Inhibitory conc. against Vesicular glutamate transporter (VGLUT), derived from Lineweaver-Burke analysis
How it was run: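 Uptake into rat forebrain synaptic vesicles (ATP 2.0 mM, 30 °C, 1.5 min, [3H]-L-glutamate, filtration and LSC) run across both inhibitor and substrate concentrations. Ki from Lineweaver-Burk double reciprocal plots (1/V vs 1/[S]) and a replot of Km(app) against inhibitor concentration.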

[5] = target: T2, Vesicular glutamate transporter 3; assay: Evaluated for competitive inhibition against Vesicular glutamate transporter (VGLUT), and Ki value was reported.
[6] = target: T2, Vesicular glutamate transporter 3; assay: Compound was evaluated for the inhibition of Vesicular glutamate transporter (VGLUT)
[7] = target: T2, Vesicular glutamate transporter 3; assay: Compound was evaluated for competitive inhibition against Vesicular glutamate transporter (VGLUT), and Ki value was reported,.using Cheng-Prushoff equation; how it was run: as §1

SMILES: O=C(O)c1cc(C(=O)O)c2ccc(O)cc2n1
- Glutamate uptake remaining (% of control) [1]: 100%

SMILES: CCOc1ccc2nc(C(=O)O)cc(C(=O)O)c2c1
- Glutamate uptake remaining (% of control) [1]: 97%

SMILES: O=C(O)c1cc(C(=O)O)c2cc(Br)cc(Br)c2n1
- Glutamate uptake remaining (% of control) [2]: 2%

SMILES: COc1ccc(OC)c2c(C(=O)O)cc(C(=O)O)nc12
- Glutamate uptake remaining (% of control) [2]: 62%
- Glutamate uptake remaining (% of control) [1]: 100%

SMILES: O=C(O)c1cc(C(=O)O)c2cc(-c3ccc(-c4ccccc4)cc3)ccc2n1
- Ki [3]: 41 µM
- Glutamate uptake remaining (% of control) [1]: 20%
- Ki [4]: 95 µM

SMILES: COc1cc(OC)c2nc(C(=O)O)cc(C(=O)O)c2c1
- Glutamate uptake remaining (% of control) [2]: 40%
- Glutamate uptake remaining (% of control) [1]: 100%

SMILES: O=C(O)c1cc(C(=O)O)c2ccc(-c3ccccc3)cc2n1
- Glutamate uptake remaining (% of control) [1]: 91%

SMILES: C=C(C[C@H](N)C(=O)O)C(=O)O
- Ki [5]: 3000 µM

SMILES: O=C(O)c1cc(O)c2ccc(Cl)cc2n1 [7-CHLOROKYNURENIC ACID]
- Ki [5]: 590 µM

SMILES: COc1cccc2c(C(=O)O)cc(C(=O)O)nc12
- Glutamate uptake remaining (% of control) [2]: 20%
- Glutamate uptake remaining (% of control) [1]: 90%

SMILES: O=C(O)c1cc(C(=O)O)c2cc(OCCCCCCO)ccc2n1
- Glutamate uptake remaining (% of control) [1]: 74%

SMILES: O=C(O)c1cc(C(=O)O)c2cccc(Br)c2n1
- Glutamate uptake remaining (% of control) [2]: 7%
- Glutamate uptake remaining (% of control) [1]: 100%

SMILES: O=C(O)c1cc(C(=O)O)c2cc(/C=C/c3cccc4ccccc34)ccc2n1
- Glutamate uptake remaining (% of control) [1]: 21%

SMILES: O=C(O)c1cc(C(=O)O)c2cccc(F)c2n1
- Glutamate uptake remaining (% of control) [2]: 39%
- Glutamate uptake remaining (% of control) [1]: 100%

SMILES: O=C(O)c1cc(C(=O)O)c2ccc(CCc3ccccc3)cc2n1
- Glutamate uptake remaining (% of control) [1]: 29%

SMILES: O=C(O)c1cc(C(=O)O)c2cc(Oc3ccccc3)ccc2n1
- Glutamate uptake remaining (% of control) [1]: 74%

SMILES: O=C(O)c1cc(C(=O)O)c2cc(-c3ccccc3)ccc2n1
- Glutamate uptake remaining (% of control) [1]: 77%

SMILES: O=C(O)c1cc(C(=O)O)c2cccc(C(=O)O)c2n1
- Glutamate uptake remaining (% of control) [1]: 100%

SMILES: O=C(O)c1cc(C(=O)O)c2c(I)cccc2n1
- Glutamate uptake remaining (% of control) [1]: 100%

SMILES: O=C(O)c1cc(C(=O)O)c2cc(I)ccc2n1
- Glutamate uptake remaining (% of control) [2]: 10%
- Glutamate uptake remaining (% of control) [1]: 87%

SMILES: O=C(O)c1cc(C(=O)O)c2cc(O)ccc2n1
- Glutamate uptake remaining (% of control) [1]: 100%

SMILES: O=C(O)c1cc(C(=O)O)c2c(F)cccc2n1
- Glutamate uptake remaining (% of control) [2]: 54%
- Glutamate uptake remaining (% of control) [1]: 100%

SMILES: O=C(O)c1cc(C(=O)O)c2cc(OCCO)ccc2n1
- Glutamate uptake remaining (% of control) [1]: 100%

SMILES: O=C(O)c1cc(C(=O)O)c2cc(OCc3ccccc3)ccc2n1
- Glutamate uptake remaining (% of control) [2]: 3%
- Ki [3]: 368 µM
- Glutamate uptake remaining (% of control) [1]: 85%

SMILES: O=C(O)c1cc(C(=O)O)c2cc(CCc3ccccc3)ccc2n1
- Ki [3]: 143 µM
- Glutamate uptake remaining (% of control) [1]: 47%

SMILES: O=C(O)c1cc(O)c2cccc(O)c2n1 [XANTHURENATE]
- Ki [5]: 190 µM

SMILES: N[C@]1(C(=O)O)CC[C@H](C(=O)O)C1 (relative stereo)
- Ki [5]: 700 µM

SMILES: O=C(O)c1cc(C(=O)O)c2cccc(-c3ccccc3)c2n1
- Glutamate uptake remaining (% of control) [1]: 88%

SMILES: O=C(O)c1cc(=O)c2ccccc2[nH]1 [TRANSTORINE]
- Ki [6]: 1300 µM

SMILES: O=C(O)c1cc(C(=O)O)c2cc(-c3cccc4ccccc34)ccc2n1
- Glutamate uptake remaining (% of control) [1]: 53%

SMILES: CCCCCCOc1ccc2nc(C(=O)O)cc(C(=O)O)c2c1
- Glutamate uptake remaining (% of control) [1]: 79%

SMILES: O=C(O)c1cc(C(=O)O)c2cc(/C=C/c3ccccc3)ccc2n1
- Ki [3]: 167 µM
- Glutamate uptake remaining (% of control) [1]: 51%
- Ki [4]: 129 µM

SMILES: O=C(O)c1cc(C(=O)O)c2ccc(Cl)c(Cl)c2n1
- Glutamate uptake remaining (% of control) [2]: 2%

SMILES: COc1ccc2nc(C(=O)O)cc(C(=O)O)c2c1
- Glutamate uptake remaining (% of control) [2]: 51%
- Glutamate uptake remaining (% of control) [1]: 100%

SMILES: O=C(O)c1cc(C(=O)O)c2c(Br)cccc2n1
- Glutamate uptake remaining (% of control) [2]: 11%
- Glutamate uptake remaining (% of control) [1]: 100%

SMILES: O=C(O)c1cc(C(=O)O)c2c(/C=C/c3ccccc3)cccc2n1
- Glutamate uptake remaining (% of control) [1]: 27%

SMILES: O=C(O)c1cc(C(=O)O)c2cc(Br)ccc2n1
- Glutamate uptake remaining (% of control) [2]: 2%
- Glutamate uptake remaining (% of control) [1]: 74%

SMILES: O=C(O)c1cc(C(=O)O)c2cc(/N=N/c3ccccc3)ccc2n1
- Glutamate uptake remaining (% of control) [2]: 0%
- Ki [7]: 288 µM
- Glutamate uptake remaining (% of control) [1]: 31%

SMILES: O=C(O)c1cc(C(=O)O)c2cccc(O)c2n1
- Glutamate uptake remaining (% of control) [2]: 2%
- Ki [3]: 286 µM
- Glutamate uptake remaining (% of control) [1]: 73%

SMILES: O=C(O)c1cc(C(=O)O)c2ccc(OCc3ccccc3)cc2n1
- Glutamate uptake remaining (% of control) [2]: 1%
- Glutamate uptake remaining (% of control) [1]: 50%

SMILES: Cc1cc(-c2ccc(/N=N/c3ccc4c(S(=O)(=O)O)cc(S(=O)(=O)O)c(N)c4c3O)c(C)c2)ccc1/N=N/c1ccc2c(S(=O)(=O)O)cc(S(=O)(=O)O)c(N)c2c1O [EVANS BLUE]
- Ki [5]: 0.04 µM

SMILES: O=C(O)c1cc(C(=O)O)c2cccc(-c3cccc4ccccc34)c2n1
- Glutamate uptake remaining (% of control) [1]: 70%

SMILES: O=C(O)c1cc(C(=O)O)c2cc(/C=C/c3ccc(-c4ccccc4)cc3)ccc2n1
- Ki [3]: 64 µM
- Glutamate uptake remaining (% of control) [1]: 37%

SMILES: O=C(O)c1cc(C(=O)O)c2cc(OCCc3ccccc3)ccc2n1
- Ki [3]: 189 µM

SMILES: O=C(O)c1cc(C(=O)O)c2ccccc2n1
- Glutamate uptake remaining (% of control) [2]: 38%
- Glutamate uptake remaining (% of control) [1]: 100%

SMILES: O=C(O)c1cc(C(=O)O)c2cc(Cl)ccc2n1
- Glutamate uptake remaining (% of control) [2]: 1%
- Glutamate uptake remaining (% of control) [1]: 73%

SMILES: O=C(O)c1cc(C(=O)O)c2c(-c3ccccc3)cccc2n1
- Glutamate uptake remaining (% of control) [1]: 100%

SMILES: COc1ccc2c(C(=O)O)cc(C(=O)O)nc2c1
- Glutamate uptake remaining (% of control) [2]: 48%
- Glutamate uptake remaining (% of control) [1]: 100%

SMILES: O=C(O)c1cc(C(=O)O)c2c(-c3cccc4ccccc34)cccc2n1
- Glutamate uptake remaining (% of control) [1]: 64%

SMILES: COc1cc(OC)c2c(C(=O)O)cc(C(=O)O)nc2c1
- Glutamate uptake remaining (% of control) [2]: 15%
- Glutamate uptake remaining (% of control) [1]: 100%

SMILES: COc1cc2nc(C(=O)O)cc(C(=O)O)c2cc1OC
- Glutamate uptake remaining (% of control) [2]: 58%
- Glutamate uptake remaining (% of control) [1]: 100%

SMILES: O=C(O)c1cc(C(=O)O)c2cc3c(cc2n1)OCO3
- Glutamate uptake remaining (% of control) [2]: 24%
- Glutamate uptake remaining (% of control) [1]: 100%

SMILES: O=C(O)c1cc(C(=O)O)c2cc(OC3CCCCC3)ccc2n1
- Glutamate uptake remaining (% of control) [1]: 67%

SMILES: O=C(O)c1cc(C(=O)O)c2cc3c(cc2n1)OCCO3
- Glutamate uptake remaining (% of control) [2]: 12%
- Glutamate uptake remaining (% of control) [1]: 100%

SMILES: COc1cc(-c2ccc(/N=N/c3ccc4c(S(=O)(=O)O)cc(S(=O)(=O)O)c(N)c4c3O)c(OC)c2)ccc1/N=N/c1ccc2c(S(=O)(=O)O)cc(S(=O)(=O)O)c(N)c2c1O [CHICAGO SKY BLUE]
- Ki [5]: 0.19 µM
